Sampled rows, rich in hits. Any-hit rate of the full collection: about 2.9%.
PfM18AAP inh: PfM18AAP inhibitors, malaria aminopeptidase, primary screen, biochemical, QFRET, recombinant enzyme; M18 aspartyl aminopeptidase (Plasmodium falciparum 3D7); H-Glu-NHMec fluorogenic cleavage; inhibition, % at 7.35 µM; actives 1.2% (n = 290,000); AID 1822, 2009;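 active = inhibition above the campaign mean inhibition over all tested compounds plus 3 SD, cut at about 28% in these data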;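 note: 0% = plate median of test compound wells and 100% = 2 mM ZnCl2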
ZTA counter: blocks Epstein-Barr virus ZTA, an EBNA-1 counter-screen. AID 2234. ZTA-DNA binding, fluorescence polarization. inhibition, % at 11 µM. actives 0.15% (n = 320,000); in the data active = inhibition above about 33%
PfG6PD inh: PfG6PD enzyme inhibitors, primary screen, biochemical, fluorescence intensity, uHTS. PfGluPho enzyme, NADPH resazurin-diaphorase fluorescence. inhibition, % at 20 µM. actives 0.78% (n = 350,000);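 active = inhibition reaching at least a set limit at 20 µM in the primary screen, cut at about 59% in these data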;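 note: 0% = DMSO wells with substrate and 100% = DMSO wells lacking glucose-6-phosphate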
Apaf1 inhib: inhibitors of human Apaf-1 apoptosome, primary screen, biochemical, DEVD-Rh110 fluorescence, uHTS; Apoptotic protease-activating factor 1 (Homo sapiens), O14727; reconstituted apoptosome caspase-3 activity; inhibition, % at 20 µM; actives 0.71% (n = 330,000); active = inhibition of at least 40% at 20 µM;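 note: plate controls were DMSO wells for no effect and DEVD-CHO caspase inhibitor wells for full effect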
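System – cell-free apoptosome with Apaf-1, procaspase-3 and caspase-9 · Buffer or medium – pH 7.5 Hepes buffer with CHAPS, BSA, DTT · Also added – cytochrome c with DEVD-Rh110 · Times – 30 min compound preincubation, 50 min activation, room temperature · Technique – Rh110 fluorescence intensity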
UBC13 inh: UBC13 polyubiquitin chain formation inhibitors, primary screen, biochemical, TR-FRET, uHTS. actives 0.47% (n = 330,000). Ubiquitin-conjugating enzyme E2 N (Homo sapiens), P61088. inhibition, % at 20 µM; in the data active = inhibition above about 45%, passing the limit was not always enough; inconclusive = no clear call, values can overlap the other calls
EBNA-1 inh: EBNA-1 DNA-binding inhibitors, primary screen, biochemical, fluorescence polarization; actives 0.34% (n = 300,000); AID 1950, 2009; inhibition, % at 14.8 µM; in the data active = inhibition above about 28%
Casp3 counter: CASP3 inhibitor validation, counterassay for project on UBE2N polyubiquitination blockers, biochemical, one dose; AID 488856, 2010; actives 4% (n = 1,400); Recombinant caspase-3, Caspase-Glo 3/7 luminescence, 60 min; inhibition, % at 20 µM; shares compounds with UBC13 inh;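 active = mean inhibition across replicates above about 26%, limit read from the data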;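 note: plate controls were DMSO with caspase-3 for no effect and DMSO wells lacking enzyme for full effect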
UBC13 confirm: UBC13 polyubiquitination inhibitors, single-point retest, confirmation, biochemical, TR-FRET, single concentration. shares compounds with UBC13 inh. inhibition, % at 10 µM. actives 68% (n = 1,400). AID 488859, 2010; in the data active = inhibition above about 45%; inconclusive = no clear call, values can overlap the other calls
* marks the source's active call; other numbers are inactive results; ? = inconclusive; / = no result shown.

SMILES	PfM18AAP inh	ZTA counter	PfG6PD inh	Apaf1 inhib	UBC13 inh	EBNA-1 inh	Casp3 counter	UBC13 confirm
Cc1cccc(Nc2nc(-c3c(C)nc4ccccn34)cs2)c1	4.6	-14.0	45.1	24.7	4.2	0.1	/	/
Cc1c(Br)c([N+](=O)[O-])nn1CCCC(=O)Nc1c(C)n(C)n(-c2ccccc2)c1=O	8.6	3.0	2.3	-18.9	49.2*	-1.0	2.8	42.5
COc1cc(CNn2c(C)n[nH]c2=S)cc(Cl)c1OCc1ccc(F)cc1	-7.8	1.3	46.0	16.6	-2.9	7.1	/	/
O=C(Nc1ccc(Cl)cc1)C1CCCN(c2cnccn2)C1 (stereo unspecified)	1.9	0.9	9.2	9.8	-5.9	6.5	/	/
CC(C(=O)NC1CCCC1)N(C(=O)c1snc(C(N)=O)c1N)c1ccc2c(c1)OCCO2 (stereo unspecified)	1.4	23.3	-24.6	-1.3	72.2*	0.6	1.2	72.1*
CC(C)(C)c1ccc(C(=O)NCCCN2CCN(CCCNC(=O)c3ccc(C(C)(C)C)cc3)CC2)cc1	2.9	14.2	20.9	26.9	65.5*	0.3	-5.2	74.2*
CCc1ccc2nc(N(CCCN(C)C)C(=O)c3ccc(C(=O)c4ccccc4)cc3)sc2c1	3.1	22.8	4.6	23.6	73.5*	6.5	-3.5	107.8*
O=C(Nc1ccccc1)N1CCN(c2nc(-c3ccccc3)ns2)CC1	0.0	9.0	8.0	-9.7	49.2*	9.9	-1.2	63.1*
CCCn1c2ccccc2c2nc3ccccc3nc21	-3.9	-0.5	22.9	19.3	46.6*	2.5	5.2	40.8
CSc1ccccc1NC(=O)c1csc(C)c1	-6.6	-5.0	3.1	9.0	0.6	-12.4	/	/
Oc1ccc(-c2nc3ccccc3s2)c(O)c1	3.5	6.2	-2.9	0.4	32.8	-2.7	/	/
CCOC(=O)C1=CNS(=O)(=O)NC1c1ccc2ccccc2c1 (stereo unspecified)	/	/	-13.3	22.2	/	/	/	/
Cc1cccc2c1-c1sc(C(=O)NCCCN3CCCC(C)C3)cc1CO2 (stereo unspecified)	6.3	4.6	14.5	22.9	66.6*	2.7	4.2	96.9*
COc1cccc2c1-c1c(O)cccc1C2=O	-12.0	26.8	17.0	2.9	-49.8	-0.2	/	/
NC(N)=NCCCC(NC(=O)c1ccccc1)C(=O)Nc1ccc2ccccc2c1 (stereo unspecified)	/	-12.7	-6.3	37.3	48.4*	1.7	-0.8	29.7
Cc1ccc(-c2nn(CCC#N)cc2C=C(C#N)C#N)cc1	-0.6	-7.7	-11.7	8.8	0.8	-16.3	/	/
CC1=C(C)CC(C(=O)NCc2ccccc2F)C(C(=O)O)C1 (stereo unspecified)	4.2	9.5	/	-14.0	3.7	-0.7	/	/
CN(C)CCNC(=O)c1ccc2c(=O)n(Cc3ccc(Cl)cc3)c(=S)[nH]c2c1	-3.0	0.0	9.0	28.3	38.0	1.5	/	/
Cc1ccc2[nH]c3c(c2c1)CN(C(=O)CN1CCN(C(=O)c2ccco2)CC1)CC3	4.2	-8.9	/	19.4	-1.2	1.4	/	/
Cc1cccc(N(C(=O)c2snc(C(N)=O)c2N)C(C(=O)NCC2CCCO2)c2c[nH]c3ccccc23)c1 (stereo unspecified)	-4.3	2.0	8.0	10.8	76.9*	-4.4	3.9	80.6*
Brc1ccc(-c2nnc3ccc(N4CCN(c5ccccc5)CC4)nn23)cc1	3.8	6.0	-10.3	15.3	61.9*	4.7	-2.7	17.9
Cc1ccccc1NC(=O)c1c(C)[nH]c(=S)c(C#N)c1-c1ccc(Cl)cc1	9.0	3.4	30.3	-7.8	49.9*	4.7	-4.4	?
COC(=O)c1cc(S(=O)(=O)N2CCOCC2)c(Cl)cc1N1CCOCC1	-7.4	-0.1	-9.4	-19.0	5.7	-2.6	/	/
CCN(CC)CCNC(=O)c1c(C)n(-c2ccccc2)c2cc(Br)c(OC)cc12	0.0	-0.9	0.0	31.6	51.5*	6.0	-5.3	79.4*
Cc1ccc(S(=O)(=O)N2CCCC2)cc1C(=O)N1CCC(C)CC1	-12.8	-14.1	-17.5	-5.1	-6.3	-6.6	/	/
SMILES	PfM18AAP inh	ZTA counter	PfG6PD inh	Apaf1 inhib	UBC13 inh	EBNA-1 inh	Casp3 counter	UBC13 confirm
COc1ccc(-c2cc(C(=O)NCCCN3CCCC3=O)c3ccccc3n2)cc1	/	-5.5	7.2	27.5	46.7*	2.0	-1.2	54.0*
CN=C(Nc1cccnc1)c1ccccc1	-5.2	-12.5	-4.2	0.4	-1.1	-11.7	/	/
O=C(NC1CCCCCC1)C(=O)NC1CC1	-16.8	-7.6	-3.3	-15.7	-2.0	2.2	/	/
C/C(N)=C(/C#N)C(=O)COC(=O)c1ccccc1C(=O)c1ccc(C)cc1	1.7	12.3	11.2	11.2	-1.1	-2.3	/	/
CCCCCCCCC(=O)N1CCN(c2cc3c(cc2F)c(=O)c(C(=O)O)cn3CC)CC1	-3.1	6.5	-6.2	10.6	45.9*	-10.2	1.4	15.9
CCSc1cc(N2CCOCC2)nc(-c2ccc(Cl)cc2)n1	2.3	5.7	1.8	11.4	-4.1	-8.8	/	/
O=C(COC(=O)Cc1c(Cl)cccc1Cl)Nc1ccc2[nH]c(=O)[nH]c2c1	/	-6.2	5.0	-3.8	1.3	-11.7	/	/
O=C(CSc1cc(Cl)ccc1Cl)NCC(=O)Nc1ccc(F)c(F)c1F	4.9	-0.6	6.0	13.2	70.7*	2.5	-0.8	78.6*
O=C(NC1CC1)C1=C[C@@H](c2ccc(C(F)(F)F)cc2)C[C@@H](OCCCCO)O1	/	-8.8	8.9	3.0	-1.9	4.2	/	/
O=C1c2cccc3cccc(c23)N1Cc1cccc(F)c1	-6.8	-6.1	-3.6	17.9	76.4*	13.1	-1.7	90.2*
COC(=O)C1=C(C)N(CC2CC2)C(=NCc2cccc(Cl)c2)N[C@H]1c1ccccc1	0.7	16.9	-9.8	7.5	53.7*	6.9	-1.5	31.3
COc1ccc(C(=O)CC(C(=O)O)c2ccc3c(c2)OCO3)cc1OC (stereo unspecified)	/	/	-10.9	/	/	/	/	/
CC1CC(C)CN(S(=O)(=O)c2ccc(C(C)(C)C)cc2)C1 (stereo unspecified)	15.9	-5.8	-15.3	12.8	3.5	-4.4	/	/

Bioassay records deposited in PubChem BioAssay by several laboratories.
